High-throughput results (PubChem)
ZTA counter – blocks Epstein-Barr virus ZTA, an EBNA-1 counter-screen | P03206 | ZTA-DNA binding, fluorescence polarization | inhibition, % at 11 µM | 320,000 compounds, 0.15% hits | AID 2234; in the data active = inhibition above about 33%
Target sequence (P03206 whole entry, looked up): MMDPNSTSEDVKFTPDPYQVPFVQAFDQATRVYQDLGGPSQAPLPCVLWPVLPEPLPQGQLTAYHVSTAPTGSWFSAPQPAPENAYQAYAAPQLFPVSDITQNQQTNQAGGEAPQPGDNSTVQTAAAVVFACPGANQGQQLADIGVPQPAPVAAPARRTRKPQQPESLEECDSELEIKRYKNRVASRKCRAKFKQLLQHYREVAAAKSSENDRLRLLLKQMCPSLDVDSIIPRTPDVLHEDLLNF
EBNA-1 inh – blocks EBNA-1 binding to DNA. EBNA-1 DNA binding, fluorescence polarization. inhibition, % at 14.8 µM. 300,000 compounds, 0.34% hits; in the data active = inhibition above about 28%
Fh CTSL1 inh – counter-screen for PFM18AAP inhibitors: inhibitors of F. hepatica cathepsin L1; recombinant F. hepatica cathepsin L1, Z-Leu-Arg-MCA fluorescence; inhibition, % at 5.96 µM; 300,000 compounds, 0.49% hits;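 active = inhibition above the mean of all tested compounds plus 3 SD, set per screening campaign, cut at about 17% in these data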;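 note: 0% = plate median of test compound wells and 100% = 1 µM Z-Phe-Ala-diazomethylketone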
HCV NS3 hel inh – blocks Hepatitis C virus NS3 helicase unwinding; inhibition, % at 10.9 µM; 290,000 compounds, 0.56% hits; NS3 helicase DNA unwinding, Cy5 molecular beacon fluorescence;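 active = inhibition above the mean of all tested compounds plus 3 SD, set per campaign, cut at about 35% in these data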;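 note: 0% = DMSO wells and 100% = thioflavine S control wells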
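Assay system: hepatitis C virus NS3 helicase domain fragment enzyme. Also added: annealed dual-labelled DNA beacon duplex, ATP-started. Timing: 1 h reaction at 25 °C, ATP-initiated. Technique: Cy5 fluorescence at 0 and 60 min, beacon hairpin quenching. Evaluation: % inhibition of unwinding. Replication: one well per compound.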
NS3 hel confirm – HCV NS3 helicase inhibition, confirmation assay | NS3 helicase DNA unwinding, Cy5 molecular beacon fluorescence | 1,600 compounds, 31% hits | inhibition, % at 10.9 µM | shares compounds with HCV NS3 hel inh;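 active = inhibition above the mean of all tested compounds plus 3 SD, cutoff set per campaign, cut at about 36% in these data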
DNA FID counter – counter-screen for HCV NS3 helicase inhibitors: DNA intercalator displacement. shares compounds with HCV NS3 hel inh. inhibition, % at 7.9 µM. AID 1945. 1,600 compounds, 4% hits. DNA fluorescent intercalator displacement, fluorescence; in the data active = inhibition above about 37%;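 note: 0% = vehicle and 100% = reference compound; higher means more displacement of ethidium bromide from the DNA hairpin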
DNA FID DR – DNA intercalator displacement in dose response. shares compounds with HCV NS3 hel inh. fluorescent intercalator displacement from DNA, fluorescence. IC50, µM. 120 tested, under 10 active; call rule not given here
Starred values were filed as active, the others as inactive; . = no result shown; + = active, no number. Hits are enriched below; roughly 1.4% of the tested compounds scored in any of these assays.

SMILES	ZTA counter	EBNA-1 inh	Fh CTSL1 inh	HCV NS3 hel inh	NS3 hel confirm	DNA FID counter	others
Cc1cc(CNC(=O)COc2ccc([N+](=O)[O-])cc2)c2ccccc2n1	-5.9	5.9	1.9	3.5	.	.
Cc1sc(NC(=O)/C=C/C(=O)O)c(C(N)=O)c1-c1ccc(C(C)(C)C)cc1	11.6	0.0	6.3	36.5*	59.5*	-13.8
C=CCOc1cccc(C2C(C(=O)c3ccco3)=C(O)C(=O)N2Cc2ccco2)c1 (centres undefined)	-4.3	0.1	3.7	38.1*	23.4	-15.8
Fc1nc(F)c(F)c(NCCCNc2c(F)c(F)nc(F)c2F)c1F	-4.0	10.7	1.1	52.4*	-8.2	16.3
O=C(N/N=C/c1ccc(OC(F)F)cc1OC(F)F)c1cccc(S(=O)(=O)N2CCOCC2)c1	-3.0	-8.6	-4.7	0.8	.	.
CC(=O)c1nn(-c2cccc(Br)c2)cc1C(=O)c1ccco1	-9.2	-10.7	-0.8	8.0	.	.
CC(C)c1ccc(O)c(NC(=O)c2cncc(Br)c2)c1	11.8	4.2	1.9	5.6	.	.
CCOc1ccc(NC(=O)C2CCN(S(=O)(=O)c3c(C)noc3C)CC2)cc1	2.8	0.0	-3.1	-1.0	.	.
Cc1cc(S(=O)(=O)N2CCCCC2)c(C)s1	-15.1	-11.4	0.6	67.1*	-10.1	-4.7
Cc1cc(OCc2nnc(SC(C)C(=O)O)n2-c2ccccc2)ccc1Cl (centres undefined)	-8.5	-6.1	10.5	53.2*	39.7*	-27.1
CC(=O)Nc1ccc(NC(=O)CC2Nc3cccc4cccc(c34)NC2=O)cc1 (centres undefined)	4.8	6.8	5.8	46.4*	-1.5	1.5
CC1=NN(c2ccccc2)C(=O)C1C=Nc1ccc(N(C)C)cc1 (centres undefined)	+	82.3*	2.8	44.1*	-0.9	0.9
O=C(c1c(O)cc(O)cc1O)C1c2c(cc(O)c3c2O[C@H](c2ccc(O)cc2)[C@@H](O)C3)OC1c1ccc(O)cc1 (some centres undefined)	4.1	.	.	.	.	.
Cc1ccc(NC(=O)CCNC(=O)c2ccco2)cc1	-17.3	11.8	-1.1	0.7	.	.
CCCCc1c(C)nc2c(OC)cccc2c1SCC(=O)O	2.5	-6.1	-3.1	37.0*	-1.4	-0.4
CSc1ncccc1C(=O)OCC(=O)c1cc(C)n(CC2CCCO2)c1C (centres undefined)	5.4	2.8	-4.5	8.8	.	.
O=C(NCc1cn2ccccc2n1)c1ccco1	-15.4	-0.8	-1.9	-0.8	.	.
C#CCOCCOCCOCCNc1nc(N2CCN(C(=O)CCCCCCCCCCNC(=O)[C@@H](CCSC)n3cc(CCO)nn3)CC2)nc(N2CCN(C(=O)CCCCCCCCCCNC(=O)[C@H](CO)n3cc(CCCCCN)nn3)CC2)n1	4.0	-6.3	-4.8	.	.	.
O=C(CCc1ccccc1)NNC(=S)Nc1ccc(F)cc1	5.7	-10.6	-14.2	2.0	.	.
COc1ccc(C(=O)N/N=C(\C)c2ccc3c(c2)C2C=CCC2C(c2ccccc2)N3)cc1 (centres undefined)	-3.8	0.8	-1.4	14.3	.	.
O=c1c2cc(Br)ccc2nc(-c2ccc(Cl)cc2)n1O	-16.4	3.4	-1.6	36.6*	40.2*	8.6
COc1ccc(CNC(=O)Nc2cc(C)ccc2C)cc1	-11.6	9.2	-0.9	-19.5	.	.
CC[C@H]1OC(=O)[C@H](C)[C@@H](O[C@H]2C[C@@](C)(OC)[C@@H](O)[C@H](C)O2)[C@H](C)[C@@H](O[C@@H]2O[C@H](C)C[C@H](N(C)C)[C@H]2O)[C@](C)(O)C[C@@H](C)C(=O)[C@H](C)[C@@H](O)[C@]1(C)O	2.3	10.8	5.8	47.0*	75.0*	-24.7
O=C1NC(c2ccccc2)CCO1 (centres undefined)	8.2	6.5	-0.1	56.5*	-10.3	12.9
NC(N)=Nc1nc(-c2ccccc2)c2ccccc2n1	-13.1	-26.2	-4.9	-24.2	.	.
SMILES	ZTA counter	EBNA-1 inh	Fh CTSL1 inh	HCV NS3 hel inh	NS3 hel confirm	DNA FID counter	others
CC(=O)OCCNc1cc(SCc2ccco2)c2nonc2c1[N+](=O)[O-]	7.2	-2.1	-3.4	46.9*	-17.1	19.5
CC(NC(=O)/C(C#N)=C/c1ccc([N+](=O)[O-])o1)c1ccccc1 (centres undefined)	6.7	-10.2	3.7	14.4	.	.
N=C1/C(=C\c2ccc(-c3ccc(C(=O)O)cc3)o2)C(=O)N=C2SC=C(c3ccccc3)N12	.	.	.	36.5*	72.6*	13.8
O=C1/C(=C/c2cccc(F)c2)SC(=S)N1NS(=O)(=O)c1ccccc1	0.8	4.8	4.6	36.8*	69.7*	-6.5
COc1cc2[nH]c(=S)n(Cc3ccccc3)c(=O)c2cc1OC	-1.3	16.7	7.6	7.4	.	.
O=C(O)c1ccc(NC(=S)NC(=O)c2cccc(COc3ccccc3)c2)cc1	-23.9	-4.4	10.7	36.3*	69.8*	2.4
O=C(CCCN1C(=O)/C(=C/c2ccco2)SC1=S)Nc1cccc(C(=O)O)c1	-11.6	-1.6	-1.2	56.3*	87.9*	4.2
COc1ccc2[nH]c3c(=O)n(CCCC(=O)NC4CCCCC4C)c(=S)[nH]c3c2c1 (centres undefined)	-5.6	-15.6	0.8	41.6*	39.7*	-10.9	DNA FID DR=>79.4
Cc1ccc(/C=C2\SC(=S)N(NS(=O)(=O)c3ccc(C)cc3)C2=O)cc1	14.1	10.5	3.0	29.1	.	.
COc1cc([C@@H]2c3cc4c(cc3[C@H](O)[C@H]3COC(=O)[C@H]23)OCO4)cc(OC)c1OC	-12.1	5.0	5.7	-3.0	.	.
COc1ccc(/C=C/c2nc3ccccc3c(=O)n2-c2cccc(C(=O)O)c2)cc1	-19.1	-3.4	19.4*	41.4*	5.9	-39.1
O=C(Nc1nnc(-c2ccc3c(c2)CCCC3)o1)c1ccc(Cl)cc1Cl	5.8	4.4	6.1	72.3*	71.6*	-25.0
O=C(O)C(Cc1ccccc1)N=Cc1c(O)c2ccccc2oc1=O (centres undefined)	.	.	.	14.9	.	.
C=CCNC(=O)CSc1nnc(-c2ccc(S(=O)(=O)N3CCCC3)cc2)n1C	-17.5	2.5	-10.8	47.4*	-13.9	4.7
CCOc1ccc(N=C2NN=C(c3cc(C)n(CC4CCCO4)c3C)CS2)cc1 (centres undefined)	9.3	2.2	-0.3	40.7*	16.9	11.7
CCOC(=O)c1sc(NC(=O)/C=C/c2ccccc2)nc1C	9.4	8.9	2.8	9.8	.	.
Cc1cccc(-n2c(C)cc(/C=C3/C(=N)N4C(c5ccccc5)=CSC4=NC3=O)c2C)c1	-5.7	-3.0	-1.1	-1.6	.	.
O=C(Cn1cc(C(=O)COc2ccccc2)c2ccccc21)NCc1ccco1	5.9	0.6	2.9	44.0*	-5.6	9.1
CCCCn1c(=N)c(S(=O)(=O)c2ccc(Br)cc2)cc2c(=O)n3cccc(C)c3nc21	6.1	12.2	1.6	0.6	.	.
C=CCNc1nc2ccccc2nc1NS(=O)(=O)c1ccc(Cl)cc1	-10.2	-3.5	1.0	36.4*	32.4	-24.6
CCOc1cccc(C2C(C(=O)c3ccc(C)o3)=C(O)C(=O)N2Cc2ccccc2)c1 (centres undefined)	.	.	.	62.0*	78.6*	-28.6	DNA FID DR=>79.4
COc1ccc(-n2ccnc(SCC(=O)NC3CCCC3)c2=O)cc1OC	-1.9	-14.3	-1.1	.	.	.
